# Experimental data published in ChEMBL document CHEMBL1139439, “Folate-synthesizing enzyme system as target for development of inhibitors and inhibitor combinations against Candida albicans-synthesis and biological activity of new 2,4-diaminopyrimidines and 4'-substituted 4-aminodiphenyl sulfones” (J Med Chem, 2004).
# What was measured:
# [1] = Inhibitory activity against dihydropteroic acid synthase (SYN) from candida albicans; details: read-out: I50
# How it was run: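 Partially purified SYN extract was prepared from C. albicans ATCC 11651 and incubated with sulfones at pH 8.4. Periodic samples were quenched with trichloroacetic acid, and folate formed was quantified by bioassay with folate-requiring Streptococcus faecium. I50 is the concentration giving a 50% decrease in dihydropteroic acid production versus the uninhibited control.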
# [2] = Inhibitory activity against dihydropteroic acid synthase (SYN) from Escherichia coli; details: read-out: I50
# [3] = Inhibitory activity against dihydropteroic acid synthase (SYN) from Mycobacterium lufu (DDS resistant); details: read-out: I50
# [4] = Inhibitory activity against dihydropteroic acid synthase (SYN) from Mycobacterium lufu (DDS sensitive); details: read-out: I50
# [5] = biological target: T1, Dihydropteroate synthetase, putative (Plasmodium berghei str. ANKA, UniProt A0A113T0T6); assay: (§1) Inhibitory activity against dihydropteroic acid synthase (SYN) from Plasmodium berghei; details: read-out: I50
# T1 sequence (A0A113T0T6 whole entry): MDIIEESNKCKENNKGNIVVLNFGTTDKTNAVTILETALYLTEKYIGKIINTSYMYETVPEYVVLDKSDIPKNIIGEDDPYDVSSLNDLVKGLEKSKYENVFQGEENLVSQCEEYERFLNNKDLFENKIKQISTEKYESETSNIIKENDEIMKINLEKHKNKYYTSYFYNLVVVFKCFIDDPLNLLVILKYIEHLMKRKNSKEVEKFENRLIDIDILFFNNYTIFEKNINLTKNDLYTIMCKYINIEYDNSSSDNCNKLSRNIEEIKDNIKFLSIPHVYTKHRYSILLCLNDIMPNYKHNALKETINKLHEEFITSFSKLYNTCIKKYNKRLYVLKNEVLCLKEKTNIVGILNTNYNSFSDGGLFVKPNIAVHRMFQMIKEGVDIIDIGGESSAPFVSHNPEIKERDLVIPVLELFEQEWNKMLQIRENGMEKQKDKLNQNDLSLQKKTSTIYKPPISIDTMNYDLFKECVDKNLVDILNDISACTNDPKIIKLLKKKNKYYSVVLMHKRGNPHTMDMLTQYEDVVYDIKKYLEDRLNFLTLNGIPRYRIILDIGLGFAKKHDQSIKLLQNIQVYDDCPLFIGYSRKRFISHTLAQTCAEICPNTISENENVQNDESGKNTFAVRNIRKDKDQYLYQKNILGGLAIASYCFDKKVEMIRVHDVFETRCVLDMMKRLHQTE
# [6] = biological target: T2, Dihydropteroate synthetase, putative (Plasmodium berghei str. ANKA) (UniProt A0A113T0T6); assay: as §1
# T2 sequence (whole entry): T1 sequence (A0A113T0T6 whole entry)
# [7] = biological target: T3, Dihydrofolate reductase (Rattus norvegicus, UniProt Q920D2); assay: (§2) Inhibitory activity against cell free dihydrofolate reductase (DHFR) from rat; details: read-out: I50
# T3 sequence (Q920D2 whole entry): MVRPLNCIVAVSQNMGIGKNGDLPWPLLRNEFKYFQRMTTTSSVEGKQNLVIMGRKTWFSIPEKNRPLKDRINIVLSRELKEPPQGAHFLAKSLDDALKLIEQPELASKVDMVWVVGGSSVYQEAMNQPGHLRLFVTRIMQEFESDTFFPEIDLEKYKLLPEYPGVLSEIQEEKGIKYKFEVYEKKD
# [8] = biological target: T4, Dihydrofolate reductase (Candida albicans, UniProt P22906); assay: Inhibitory activity against cell free dihydrofolate reductase (DHFR) from Candida albicans; details: read-out: I50
# T4 sequence (P22906 whole entry): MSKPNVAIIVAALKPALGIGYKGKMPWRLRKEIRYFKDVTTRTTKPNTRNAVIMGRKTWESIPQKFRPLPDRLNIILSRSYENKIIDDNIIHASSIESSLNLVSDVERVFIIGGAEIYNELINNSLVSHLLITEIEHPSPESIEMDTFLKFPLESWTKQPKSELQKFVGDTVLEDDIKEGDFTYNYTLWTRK
# [9] = biological target: Dihydrofolate reductase (Mycobacterium lufu); assay: Inhibitory activity against cell free dihydrofolate reductase (DHFR) from Mycobacterium lufu
# [10] = test system: Candida albicans; assay: Inhibitory effect on Candida albicans YEM12 Strain; format: functional
# How it was run: (§3)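 MICs were determined by serial dilution in RPMI medium. MIC is the lowest concentration giving culture turbidity ≤20% of the control culture.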
# [11] = test system: Candida albicans; assay: Inhibitory effect on Candida albicans YEM13 BENup Strain; format: functional; how it was run: as §3
# [12] = test system: Candida albicans; assay: Inhibitory effect on Candida albicans YEM27 quad deletion Strain; format: functional; how it was run: as §3
# [13] = test system: Candida albicans; assay: Inhibitory effect on Candida albicans wild type YEM30 Strain; format: functional; how it was run: as §3
# [14] = test system: Nakaseomyces glabratus; assay: Inhibitory effect on Candida glabrata YEM75 WT Strain; format: functional
# How it was run: (§4)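 For C. glabrata strains, MICs were determined by serial dilution in RPMI medium and read after 48 h. MIC is the lowest concentration giving turbidity ≤20% of the control culture.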
# [15] = test system: Candida albicans; assay: Inhibitory effect on Candida albicans YEM15 CDR1CDR2up Strain; format: functional; how it was run: as §3
# [16] = test system: Candida albicans; assay: Inhibitory effect on Candida albicans wild type YEM14 Strain; format: functional; how it was run: as §3
# [17] = test system: Nakaseomyces glabratus; assay: Inhibitory effect on Candida glabrata YEM216 pCDR1pCDR2pBEN YEM75 WT Strain; format: functional; how it was run: as §4
# [18] = test system: Nakaseomyces glabratus; assay: Inhibitory effect on Candida glabrata YEM88 CgCDR1 CgCDR2up Strain; format: functional; how it was run: as §4
# [19] = biological target: T3, Dihydrofolate reductase; assay: as §2; details: read-out: I50; remark: listed apart in the source
# How it was run: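 Commercially sourced rat DHFR was preincubated 5 min at 25 °C with 0.1 mM NADPH and varying inhibitor in 0.1 M Tris, pH 7.24. The reaction was started with 0.03 mM dihydrofolate and followed as the fall in absorbance at 340 nm over time. I50 was taken as the inhibitor concentration halving reaction velocity, fitted by nonlinear regression.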
# [20] = test system: Nakaseomyces glabratus; assay: IInhibitory effect on Candida glabrata YEM75 WT Strain; format: functional; how it was run: as §4
compound,measurement,setting,value
Nc1ccc(S(=O)(=O)c2ccc(NCC(=O)O)cc2)cc1 [ACEDIASULFONE],IC50,[1],1.22 µM
same,IC50,[2],37.1 µM
same,IC50,[3],0.82 µM
same,IC50,[4],0.87 µM
same,IC50,[5],17.8 µM
Nc1ccc(S(=O)(=O)c2ccc(O)cc2)cc1,IC50,[1],2.4 µM
same,IC50,[2],34.9 µM
same,IC50,[3],1.61 µM
same,IC50,[4],1.5 µM
same,I50,[6],32.2 µM
Nc1ncc(NCc2ccccc2)c(N)n1,IC50,[7],58.2 µM
same,IC50,[8],7.94 µM
same,I50,[9],105 uM l-1
COc1ccc(Cc2cnc(N)nc2N)cc1OCCCCN1C(=O)c2ccccc2C1=O,MIC,[10],> 64 µg/mL
same,IC50,[7],1.76 µM
same,MIC,[11],> 64 µg/mL
same,IC50,[8],0.061 µM
same,MIC,[12],> 64 µg/mL
same,MIC,[13],> 64 µg/mL
same,MIC,[14],> 64 µg/mL
same,MIC,[15],> 64 µg/mL
same,MIC,[16],> 64 µg/mL
same,MIC,[17],> 64 µg/mL
same,MIC,[18],> 64 µg/mL
OC(Cn1cncn1)(Cn1cncn1)c1ccc(F)cc1F [FLUCONAZOLE],MIC,[10],1 µg/mL
same,MIC,[11],64 µg/mL
same,MIC,[12],≤ 0.25 µg/mL
same,MIC,[13],2 µg/mL
same,MIC,[15],64 µg/mL
same,MIC,[16],64 µg/mL
CC(=O)Nc1ccc(S(=O)(=O)c2ccc(N)cc2)cc1 [MONO-N-ACETYL DAPSONE],IC50,[2],75.7 µM
same,IC50,[3],4.05 µM
same,IC50,[4],7.01 µM
same,IC50,[5],33.3 µM
COC(=O)c1ccc(S(=O)(=O)c2ccc(N)cc2)cc1,IC50,[2],149 µM
same,IC50,[3],13.8 µM
same,IC50,[4],11.8 µM
same,IC50,[5],147 µM
CCNc1ccc(S(=O)(=O)c2ccc(N)cc2)cc1,IC50,[1],3.16 µM
same,IC50,[2],41.7 µM
same,IC50,[3],1.48 µM
same,IC50,[4],2.75 µM
Cc1ccc(S(=O)(=O)c2ccc(N)cc2)cc1,IC50,[1],10.1 µM
same,IC50,[2],89.9 µM
same,IC50,[3],5.92 µM
same,IC50,[4],8.08 µM
same,IC50,[5],48 µM
CN(C)c1ccc(S(=O)(=O)c2ccc(N)cc2)cc1,IC50,[1],3.83 µM
same,IC50,[3],2.04 µM
same,IC50,[4],1.76 µM
same,IC50,[5],21.5 µM
CNc1ccc(S(=O)(=O)c2ccc(N)cc2)cc1,IC50,[1],2.81 µM
same,IC50,[2],46.2 µM
same,IC50,[3],2 µM
same,IC50,[4],1.29 µM
same,IC50,[5],26.7 µM
COc1cc(OC)cc(N2C3CCC2CC(c2cnc(N)nc2N)C3)c1 (centres undefined),MIC,[10],16 µg/mL
same,MIC,[11],> 64 µg/mL
same,IC50,[8],0.026 µM
same,IC50,[19],0.084 µM
same,MIC,[12],1 µg/mL
same,MIC,[13],32 µg/mL
same,MIC,[14],4 µg/mL
same,MIC,[15],> 64 µg/mL
same,MIC,[16],64 µg/mL
same,MIC,[17],4 µg/mL
same,MIC,[18],32 µg/mL
COc1cc(Cc2cnc(N)nc2N)ccc1OCCNc1ccc(S(=O)(=O)c2ccc(N)cc2)cc1,MIC,[10],> 64 µg/mL
same,MIC,[20],> 64 µg/mL
same,IC50,[7],7.23 µM
same,MIC,[11],> 64 µg/mL
same,IC50,[8],0.34 µM
same,MIC,[12],> 64 µg/mL
same,MIC,[13],> 64 µg/mL
same,MIC,[15],> 64 µg/mL
same,MIC,[16],> 64 µg/mL
same,MIC,[17],> 64 µg/mL
same,MIC,[18],> 64 µg/mL
Nc1ccc(S(=O)(=O)c2ccc(N)cc2)cc1 [DAPSONE],IC50,[1],1.78 µM
same,IC50,[2],34.4 µM
same,IC50,[3],1.18 µM
same,IC50,[4],1.2 µM
same,IC50,[5],12.4 µM
NNC(=O)c1ccc(S(=O)(=O)c2ccc(N)cc2)cc1,IC50,[2],155 µM
same,IC50,[3],9.6 µM
same,IC50,[4],12.7 µM
same,I50,[6],76.5 µM
Nc1ncc(OCc2cccc3ccccc23)c(N)n1,MIC,[10],32 µg/mL
same,IC50,[7],2.63 µM
same,MIC,[11],> 64 µg/mL
same,IC50,[8],0.43 µM
same,MIC,[12],32 µg/mL
same,MIC,[13],> 64 µg/mL
same,MIC,[14],16 µg/mL
same,MIC,[15],> 64 µg/mL
same,MIC,[16],> 64 µg/mL
same,MIC,[17],16 µg/mL
same,MIC,[18],64 µg/mL
Nc1ccc(S(=O)(=O)c2ccccc2)cc1,IC50,[1],13.3 µM
same,IC50,[2],116 µM
same,IC50,[3],12 µM
same,IC50,[4],12.1 µM
same,IC50,[5],104 µM
COc1cc(Cc2cnc(N)nc2N)ccc1OCCCCN1C(=O)c2ccccc2C1=O,MIC,[10],> 64 µg/mL
same,IC50,[7],1.81 µM
same,MIC,[11],> 64 µg/mL
same,IC50,[8],0.031 µM
same,MIC,[12],> 64 µg/mL
same,MIC,[13],> 64 µg/mL
same,MIC,[14],> 64 µg/mL
same,MIC,[15],> 64 µg/mL
same,MIC,[16],> 64 µg/mL
same,MIC,[17],> 64 µg/mL
same,MIC,[18],> 64 µg/mL
